pIC50: −log10 of the molar value.
How the values were obtained:
Cathepsin K = Cathepsin K (Homo sapiens, UniProt P43235); assay: Inhibition of humanized rabbit cathepsin K
In short: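 IC50 was measured against the humanized rabbit enzyme and is the mean of at least four independent titrations, reported with SEM.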

Procathepsin L = Procathepsin L (Homo sapiens, UniProt P07711); assay: Inhibition of human cathepsin L
Cathepsin S = Cathepsin S (Homo sapiens, UniProt P25774); assay: Inhibition of human cathepsin S
Sequence of Cathepsin S (P25774 whole entry): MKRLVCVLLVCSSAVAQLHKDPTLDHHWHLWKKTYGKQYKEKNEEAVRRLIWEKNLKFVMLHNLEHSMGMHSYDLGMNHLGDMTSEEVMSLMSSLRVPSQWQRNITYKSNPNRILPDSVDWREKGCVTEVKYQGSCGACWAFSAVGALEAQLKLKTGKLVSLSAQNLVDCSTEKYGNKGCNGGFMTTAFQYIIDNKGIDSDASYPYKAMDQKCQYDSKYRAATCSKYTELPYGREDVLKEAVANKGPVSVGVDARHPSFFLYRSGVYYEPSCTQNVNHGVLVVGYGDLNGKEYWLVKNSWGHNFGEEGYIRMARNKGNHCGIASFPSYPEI

Cathepsin B = Cathepsin B (Homo sapiens, UniProt P07858); assay: Inhibition of human cathepsin B

Sequence of Procathepsin L (P07711 whole entry): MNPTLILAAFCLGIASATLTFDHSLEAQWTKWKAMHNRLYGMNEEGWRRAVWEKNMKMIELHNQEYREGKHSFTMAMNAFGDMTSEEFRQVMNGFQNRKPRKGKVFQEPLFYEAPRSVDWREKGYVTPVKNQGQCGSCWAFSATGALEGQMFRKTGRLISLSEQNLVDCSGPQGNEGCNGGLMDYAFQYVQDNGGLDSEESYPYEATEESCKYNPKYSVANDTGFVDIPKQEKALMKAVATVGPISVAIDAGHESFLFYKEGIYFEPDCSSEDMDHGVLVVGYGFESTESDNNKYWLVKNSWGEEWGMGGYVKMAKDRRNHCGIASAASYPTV

Row | pIC50 (Cathepsin K) | pIC50 (Procathepsin L) | pIC50 (Cathepsin S) | pIC50 (Cathepsin B) | Structure (SMILES)
1 | 6.62 | – | – | – | CSCC[C@H](NC(=O)[C@H](CC(C)C)N[C@@H](c1ccc(-c2ccc(S(C)(=O)=O)cc2)cc1)C(F)(F)F)C(=O)NS(C)(=O)=O
2 | 6.56 | – | – | – | CC(C)C[C@H](N[C@@H](c1ccc(-c2ccc(S(C)(=O)=O)cc2)cc1)C(F)(F)F)C(=O)N[C@@H](CCc1ccccc1)C(N)=O
3 | 7.06 | – | – | – | CSCC[C@H](NC(=O)[C@H](CC(C)C)N[C@@H](c1ccc(-c2ccc(S(C)(=O)=O)cc2)cc1)C(F)(F)F)C(=O)NCc1ccccc1
4 | 6.56 | – | – | – | CSCC[C@H](NC(=O)[C@H](CC(C)C)N[C@@H](c1ccc(-c2ccc(S(C)(=O)=O)cc2)cc1)C(F)(F)F)C(=O)NCC(F)(F)F
5 | 6.76 | – | – | – | CC(C)C[C@H](N[C@@H](c1ccc(-c2ccc(S(C)(=O)=O)cc2)cc1)C(F)(F)F)C(=O)N[C@@H](C)C(N)=O
6 | 7.18 | – | – | – | CSC[C@H](NC(=O)[C@H](CC(C)C)N[C@@H](c1ccc(-c2ccc(S(C)(=O)=O)cc2)cc1)C(F)(F)F)C(N)=O
7 | 6.96 | – | – | – | CC(C)C[C@H](N[C@@H](c1ccc(-c2ccc(S(C)(=O)=O)cc2)cc1)C(F)(F)F)C(=O)N[C@@H](CS(C)(=O)=O)C(N)=O
8 | 6.82 | – | – | – | CC(C)C[C@H](N[C@@H](c1ccc(-c2ccc(S(C)(=O)=O)cc2)cc1)C(F)(F)F)C(=O)N[C@@H](CCS(C)(=O)=O)C(N)=O
9 | 9.05 | – | – | – | CC(C)C[C@H](N[C@@H](c1ccc(-c2ccc(S(C)(=O)=O)cc2)cc1)C(F)(F)F)C(=O)N[C@@H](C)C#N
10 | 9.70 | – | – | – | CSCC[C@@H](C#N)NC(=O)[C@H](CC(C)C)N[C@@H](c1ccc(-c2ccc(S(C)(=O)=O)cc2)cc1)C(F)(F)F
11 | 7.17 | – | – | – | CNC(=O)[C@H](CCSC)NC(=O)[C@H](CC(C)C)N[C@@H](c1ccc(-c2ccc(S(C)(=O)=O)cc2)cc1)C(F)(F)F
12 | 7.39 | – | – | – | CSCC[C@H](NC(=O)[C@H](CC(C)C)N[C@@H](c1ccc(-c2ccc(S(C)(=O)=O)cc2)cc1)C(F)(F)F)C(C)=O
13 | 6.92 | – | – | – | CSCC[C@H](NC(=O)[C@H](CC(C)C)N[C@@H](c1ccc(-c2ccc(S(C)(=O)=O)cc2)cc1)C(F)(F)F)C(=O)O
14 | 5.22 | – | – | – | CC(C)C[C@H](N[C@@H](c1ccc(-c2ccc(S(C)(=O)=O)cc2)cc1)C(F)(F)F)C(=O)N[C@H](Cc1ccccc1)C(N)=O
15 | 8.00 | 4.77 | 4.18 | < 4.00 | CC(C)C[C@H](N[C@@H](c1ccc(-c2ccc(S(C)(=O)=O)cc2)cc1)C(F)(F)F)C(=O)N[C@@H](Cc1ccccc1)C(N)=O
16 | 9.22 | – | – | – | CC(C)C[C@H](N[C@@H](c1ccc(-c2ccc(S(C)(=O)=O)cc2)cc1)C(F)(F)F)C(=O)N[C@H](C#N)Cc1ccccc1
17 | 6.62 | 4.20 | 4.39 | < 4.00 | CC(C)C[C@H](N[C@@H](c1ccc(-c2ccc(S(C)(=O)=O)cc2)cc1)C(F)(F)F)C(=O)NCC(N)=O
18 | 7.89 | 4.25 | 4.11 | < 4.00 | CSCC[C@H](NC(=O)[C@H](CC(C)C)N[C@@H](c1ccc(-c2ccc(S(C)(=O)=O)cc2)cc1)C(F)(F)F)C(N)=O
19 | 5.98 | – | – | – | CSCC[C@H](NC(=O)[C@H](CC(C)C)N[C@@H](c1ccc(-c2ccc(S(C)(=O)=O)cc2)cc1)C(F)(F)F)C(=O)N(C)C
20 | 7.57 | – | – | – | COC(=O)[C@H](CCSC)NC(=O)[C@H](CC(C)C)N[C@@H](c1ccc(-c2ccc(S(C)(=O)=O)cc2)cc1)C(F)(F)F
21 | 9.70 | – | – | – | CC(C)C[C@H](N[C@@H](c1ccc(-c2ccc(S(C)(=O)=O)cc2)cc1)C(F)(F)F)C(=O)NCC#N

Source: ChEMBL document CHEMBL1140019, “Primary amides as selective inhibitors of cathepsin K” (Bioorg Med Chem Lett, 2007)
